# ChEMBL document CHEMBL1629563, “Pharmacokinetic and safety evaluation of BILR 355, a second-generation nonnucleoside reverse transcriptase inhibitor, in healthy volunteers” (Antimicrob Agents Chemother, 2008)
# What was measured:
# Homo sapiens [1] = assay: Toxicity in healthy human assessed as occurrence of maculopapular rash at 75 mg, po administered as single dose relative to control; assay type: organism-based; details: in vivo
# Homo sapiens [2] = assay: Ratio of AUC (0 to infinity) in human at 12.5 mg, po in presence of 100 mg of ritonavir to AUC (0 to infinity) in human at 12.5 mg, po; assay type: ADME, organism-based; details: in vivo
# [3] = Half life in healthy human at 5 mg, po administered as single dose coadministered with 100 mg of ritonavir; assay type: ADME, organism-based; details: in vivo
# [4] = Tmax in healthy human at 5 mg, po administered as single dose coadministered with 100 mg of ritonavir; assay type: ADME, organism-based; details: in vivo
# [5] = Renal clearance in healthy human at 50 mg, po administered as single dose coadministered with 100 mg of ritonavir by high-pressure liquid chromatography-tandem mass spectrometry/mass spectrometry method; assay type: ADME, organism-based, Kidney; details: in vivo, read-out: CL_renal (converted)
# [6] = Apparent volume of distribution in terminal phase in high fat fed healthy human at 50 mg, po administered as single dose coadministered with 100 mg of ritonavir; assay type: ADME, organism-based; details: in vivo, read-out: Vz/F
# In short: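 Fed cohort: healthy males ate an FDA-recipe high-fat breakfast (about 150/250/500-600 cal from protein/carbohydrate/fat) 30 min before a 50 mg oral dose of BILR 355 in PEG solution. Ritonavir 100 mg was given 10 h before and with the dose. Plasma was sampled over 144 h and assayed by LC-MS/MS. Noncompartmental analysis gave Cmax and Vz/F. Vss/F = CL/F·(MRTp.o. − 1/Ka).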
# Homo sapiens [7] = assay: Toxicity in healthy human assessed as occurrence of fatigue at 12.5 mg, po administered as single dose relative to control; assay type: organism-based; details: in vivo
# Homo sapiens [8] = assay: Toxicity in healthy human assessed as occurrence of migraine at 5 mg, po administered as single dose relative to control; assay type: organism-based; details: in vivo
# [9] = Apparent volume of distribution at steady state in healthy human at 50 mg, po administered as single dose coadministered with 100 mg of ritonavir; assay type: ADME, organism-based; details: in vivo, read-out: Vss/F
# In short: (§1)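 Healthy male volunteers, fasted overnight, got one oral dose of BILR 355 in PEG solution with 200 ml water. Ritonavir 100 mg was given 10 h before and again with the dose. Plasma was sampled (EDTA) from predose to 144 h and assayed by validated LC-MS/MS. Cmax and Vz/F came from noncompartmental analysis. Vss/F = CL/F·(MRTp.o. − 1/Ka), with Ka from compartmental modelling.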
# [10] = Renal clearance in healthy human at 5 mg, po administered as single dose by high-pressure liquid chromatography-tandem mass spectrometry/mass spectrometry method; assay type: ADME, organism-based, Kidney; details: in vivo, read-out: CL_renal (converted)
# [11] = Renal clearance in healthy human at 37.5 mg, po administered as single dose coadministered with 100 mg of ritonavir by high-pressure liquid chromatography-tandem mass spectrometry/mass spectrometry method; assay type: ADME, organism-based, Kidney; details: in vivo, read-out: CL_renal (converted)
# Homo sapiens [12] = assay: Toxicity in healthy human assessed as occurrence of vomiting at 75 mg, po administered as single dose relative to control; assay type: organism-based; details: in vivo
# [13] = Apparent volume of distribution at steady state in healthy human at 87.5 mg, po administered as single dose coadministered with 100 mg of ritonavir; assay type: ADME, organism-based; details: in vivo, read-out: Vss/F; in short: as §1
# [14] = AUC (0 to infinity) in healthy human at 100 mg, po administered as single dose; assay type: ADME, organism-based; design: dose 100 mg, time infinity, route oral; details: plasma
# In short: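 Healthy male volunteers, six active plus two placebo per dose group, single oral dose in PEG solution with 200 ml water after overnight fast; breakfast 60 to 90 min post-dose. EDTA plasma sampled predose to 144 h. Assayed by validated LC-MS/MS after protein precipitation. Noncompartmental analysis, AUC by linear up/log down trapezoidal rule; Vss = CL/F·(MRTp.o. − 1/Ka).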
# [15] = AUC (0 to last) in healthy human at 37.5 mg, po administered as single dose coadministered with 100 mg of ritonavir; assay type: ADME, organism-based; design: dose 37.5 mg, route oral, time 0 - last; details: plasma
# In short: (§2)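 Healthy male volunteers, fasted. Ritonavir 100 mg given 10 h before and again together with single oral BILR 355 in PEG solution. EDTA plasma sampled predose to 144 h. LC-MS/MS assay after protein precipitation. Noncompartmental analysis, AUC by linear up/log down trapezoidal rule; Vss = CL/F·(MRTp.o. − 1/Ka).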
# Homo sapiens [16] = assay: Toxicity in healthy human assessed as occurrence of maculopapular rash at 37.5 mg, po administered as single dose coadministered with 100 mg of ritonavir; assay type: organism-based; details: in vivo
# [17] = Mean residence time in healthy human at 62.5 mg, po administered as single dose coadministered with 100 mg of ritonavir; assay type: ADME, organism-based; details: in vivo
# Homo sapiens [18] = assay: Toxicity in healthy human assessed as occurrence of neurological eyelid disorder at 1 mg, po administered as single dose relative to control; assay type: organism-based; details: in vivo
# Homo sapiens [19] = assay: Ratio of half life in human at 50 mg, po in presence of 100 mg of ritonavir to half life in human at 50 mg, po; assay type: ADME, organism-based; details: in vivo
# [20] = Apparent oral clearance in healthy human at 62.5 mg, po administered as single dose coadministered with 100 mg of ritonavir; assay type: ADME, organism-based; details: in vivo; in short: as §2
# Homo sapiens [21] = assay: Toxicity in healthy human assessed as occurrence of nausea at 5 mg, po administered as single dose relative to control; assay type: organism-based; details: in vivo
# [22] = Mean residence time in healthy human at 37.5 mg, po administered as single dose coadministered with 100 mg of ritonavir; assay type: ADME, organism-based; details: in vivo
# Homo sapiens [23] = assay: Toxicity in healthy human assessed as occurrence of diarrhea at 87.5 mg, po administered as single dose coadministered with 100 mg of ritonavir; assay type: organism-based; details: in vivo
# Homo sapiens [24] = assay: Toxicity in healthy human assessed as occurrence of neurological eyelid disorder at 100 mg, po administered as single dose relative to control; assay type: organism-based; details: in vivo
# Homo sapiens [25] = assay: Toxicity in healthy human assessed as occurrence of fatigue at 75 mg, po administered as single dose coadministered with 100 mg of ritonavir; assay type: organism-based; details: in vivo
# Homo sapiens [26] = assay: Toxicity in healthy human assessed as occurrence of frequent bowel movements at 100 mg, po administered as single dose relative to control; assay type: organism-based; details: in vivo
# [27] = Renal clearance in healthy human at 87.5 mg, po administered as single dose coadministered with 100 mg of ritonavir by high-pressure liquid chromatography-tandem mass spectrometry/mass spectrometry method; assay type: ADME, organism-based, Kidney; details: in vivo, read-out: CL_renal (converted)
# In short: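 Healthy male volunteers, fasted overnight, got one oral dose in PEG solution with 200 ml water. Ritonavir 100 mg was given 10 h before and again with the dose. Urine was collected quantitatively over 0–6, 6–24 and 24–72 h and stored at −20°C, then assayed by validated HPLC-MS/MS. CLR = amount excreted unchanged over an interval / plasma AUC over the same interval.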
# [28] = Drug excretion in healthy human urine assessed as unchanged drug in high fat fed healthy human at 50 mg, po administered as single dose coadministered with 100 mg of ritonavir by high-pressure liquid chromatography-tandem mass spectrometry/mass spectrometry method; assay type: ADME, organism-based; details: read-out: Drug uptake
# In short: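 Ritonavir 100 mg was given 10 h before and with one oral dose of BILR 355 in PEG solution. Urine was collected by weight as predose blank, then 0-6, 6-24 and 24-72 h, stored at −20°C and assayed by LC-MS/MS. fe = unchanged drug excreted (Ae) as a percentage of dose. Line 50: high-fat breakfast 30 min before dosing.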
# Homo sapiens [29] = assay: Toxicity in healthy human assessed as occurrence of neurological eyelid disorder at 25 mg, po administered as single dose relative to control; assay type: organism-based; details: in vivo
smiles,measurement,setting,value
CCN1c2ncc(CCOc3cc[n+]([O-])c4ccccc34)cc2C(=O)N(C)c2cccnc21 [BILR 355],Activity,Homo sapiens [1],0%
same,Ratio,Homo sapiens [2],31
same,half-life,[3],14.7 h
same,Tmax,[4],5.71 h
same,CL renal,[5],4.87 mL/min
same,Vd/F,[6],100 L
same,Activity,Homo sapiens [7],20%
same,Activity,Homo sapiens [8],0%
same,Vd/F,[9],125 L
same,CL renal,[10],4.52 mL/min
same,CL renal,[11],4.92 mL/min
same,Activity,Homo sapiens [12],0%
same,Vd/F,[13],112 L
same,AUC(0-inf),[14],1310 ng·h/mL
same,AUC(0-t),[15],5800 ng·h/mL
same,Activity,Homo sapiens [16],16.7%
same,MRT,[17],14 h
same,Activity,Homo sapiens [18],0%
same,Ratio,Homo sapiens [19],4.6
same,CL/F,[20],141 mL/min
same,Activity,Homo sapiens [21],0%
same,MRT,[22],16.9 h
same,Activity,Homo sapiens [23],16.7%
same,Activity,Homo sapiens [24],0%
same,Activity,Homo sapiens [25],0%
same,Activity,Homo sapiens [26],0%
same,CL renal,[27],8.2 mL/min
same,dose excreted,[28],4.62%
same,Activity,Homo sapiens [29],0%
